Test results published in ChEMBL document CHEMBL1152963, “Synthesis and antimicrobial activity of 4-hydroxy-4-(pyridyl)alk-3-en-2-ones” (2009).
Converted amounts (≈) assume the structure as drawn.

Columns and labels:
Type in all cases: functional
[1] = test system: Escherichia coli; test: Antimicrobial activity against Escherichia coli […] after 24 hrs by dilution susceptibility assay
Method in brief: (§1)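 Broth microdilution MIC per CLSI recommendations, ATCC strains, 96-well format, no agitation; inoculum 2 × 10⁵ bacterial cells per well; incubated 24 h at 37 °C; MIC as average of 3 independent experiments.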

[2] = test system: Staphylococcus aureus; test: Antimicrobial activity against Staphylococcus aureus ATCC 6538 after 24 hrs by dilution susceptibility assay; settings: ATCC 6538, 24 h; method in brief: as §1
[3] = test system: Bacillus subtilis; test: Antimicrobial activity against Bacillus subtilis ATCC 11229 after 24 hrs by dilution susceptibility assay; settings: ATCC 11229, 24 h; method in brief: as §1

MIC [1]	MIC [2]	MIC [3]	SMILES
47.7 µg/mL (≈ 232 µM)	96.5 µg/mL (≈ 470 µM)	48.1 µg/mL (≈ 235 µM)	CCCCC(=O)/C=C(\O)c1ccccn1
379 µg/mL (≈ 2320 µM)	46.9 µg/mL (≈ 287 µM)	190 µg/mL (≈ 1160 µM)	CC(=O)/C=C(\O)c1ccccn1
97.8 µg/mL (≈ 512 µM)	192 µg/mL (≈ 1000 µM)	97.2 µg/mL (≈ 509 µM)	CCCC(=O)/C=C(\O)c1ccccn1
195 µg/mL (≈ 1100 µM)	23.6 µg/mL (≈ 133 µM)	211 µg/mL (≈ 1190 µM)	CCC(=O)/C=C(\O)c1ccccn1
94.1 µg/mL (≈ 492 µM)	193 µg/mL (≈ 1010 µM)	200 µg/mL (≈ 1050 µM)	CCCC(=O)/C=C(\O)c1cccnc1
95.4 µg/mL (≈ 465 µM)	95.5 µg/mL (≈ 465 µM)	95.4 µg/mL (≈ 465 µM)	CCCCC(=O)/C=C(\O)c1cccnc1

Continued, compound first:

SMILES	MIC [1]	MIC [2]	MIC [3]
CC(=O)/C=C(\O)c1cccnc1	402 µg/mL (≈ 2460 µM)	392 µg/mL (≈ 2400 µM)	397 µg/mL (≈ 2430 µM)
CCC(=O)C(C)C(=O)c1ccccn1 (stereo unspecified)	391 µg/mL (≈ 2040 µM)	758 µg/mL (≈ 3960 µM)	786 µg/mL (≈ 4110 µM)
CCC(=O)/C=C(\O)c1cccnc1	379 µg/mL (≈ 2140 µM)	380 µg/mL (≈ 2150 µM)	374 µg/mL (≈ 2110 µM)
O=C(/C=C(\O)c1cccnc1)c1ccccc1	95.8 µg/mL (≈ 425 µM)	95.1 µg/mL (≈ 422 µM)	94.6 µg/mL (≈ 420 µM)
O=C(/C=C(\O)c1ccccn1)c1ccccc1	24.1 µg/mL (≈ 107 µM)	47.4 µg/mL (≈ 210 µM)	24.5 µg/mL (≈ 109 µM)
CC1(C)S[C@@H]2[C@H](NC(=O)[C@H](N)c3ccccc3)C(=O)N2[C@H]1C(=O)O [AMPICILLIN]	6.99 µg/mL (≈ 20 µM)	3.19 µg/mL (≈ 9.13 µM)	12.5 µg/mL (≈ 35.7 µM)
